Most compounds without a hit are left out; they make up all but 2.5% or so of the library.
MEKK2 WT-MEK5: modulators of MEK5 binding to wildtype MEKK2, primary screen, biochemical, multiplex bead flow cytometry, Alexa488-MEK5; binding response (% of control), % at 10 µM; Mitogen-activated protein kinase kinase kinase 2 (Homo sapiens), Q9Y2U5; 1.1% of 290,000 active; Alexa488-MEK5 binding to MEKK2 WT; actives lie on both sides; AID 1531, 2009; in the data active = binding response below about 67% or above about 130%
Efflux pump inh: inhibitors of Candida efflux pumps in yeast, primary screen, S. cerevisiae, Nile Red, multiplex | 0.44% of 330,000 active | AID 485275, 2010 | inhibition, % at 10 µM | S. cerevisiae Candida pump triplex;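 active = plate passing quality check with inhibition over a set limit, or well fluorescence over plate mean plus 4 SD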;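 also: Nile Red retained in pooled yeast measured as flow cytometry median fluorescence; 0% = buffer negative control and 100% = Enniatin B positive control; higher means more Nile Red kept so more efflux inhibition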
MEKK2 mut-MEK5: MEK5 binding signal on mutant MEKK2 PB1, primary screen, biochemical, multiplex bead flow cytometry, Alexa488-MEK5 | Alexa488-MEK5 binding to MEKK2 mutant | 0.35% of 290,000 active | percent response, % at 10 µM; in the data active = percent response above about 24%, passing the limit was not always enough
ABCB1 block: ABCB1 efflux pump inhibitors, primary screen, cell-based, multiplex, flow cytometry, ABCG2 counter-screen; ATP-dependent translocase ABCB1 (Homo sapiens), P08183; CCRF-Adr cells, JC-1 efflux; inhibition, % at 6.6 µM; 0.067% of 190,000 active; in the data active = inhibition above about 40%;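 also: 0% = vehicle and 100% = reference inhibitor; higher value means more JC-1 retained so stronger ABCB1 efflux block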
ABCG2 block: ABCG2 efflux pump inhibitors, primary screen, multiplex with ABCB1, IgMXP3 cells, flow cytometry; 0.1% of 190,000 active; inhibition, % at 6.6 µM; JC-1 efflux; Broad substrate specificity ATP-binding cassette transporter ABCG2 (Homo sapiens), Q9UNQ0;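 active = inhibition above 80%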;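 also: 0% = DMSO and 100% = nicardipine control wells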
Target sequence (Q9UNQ0 whole entry, looked up): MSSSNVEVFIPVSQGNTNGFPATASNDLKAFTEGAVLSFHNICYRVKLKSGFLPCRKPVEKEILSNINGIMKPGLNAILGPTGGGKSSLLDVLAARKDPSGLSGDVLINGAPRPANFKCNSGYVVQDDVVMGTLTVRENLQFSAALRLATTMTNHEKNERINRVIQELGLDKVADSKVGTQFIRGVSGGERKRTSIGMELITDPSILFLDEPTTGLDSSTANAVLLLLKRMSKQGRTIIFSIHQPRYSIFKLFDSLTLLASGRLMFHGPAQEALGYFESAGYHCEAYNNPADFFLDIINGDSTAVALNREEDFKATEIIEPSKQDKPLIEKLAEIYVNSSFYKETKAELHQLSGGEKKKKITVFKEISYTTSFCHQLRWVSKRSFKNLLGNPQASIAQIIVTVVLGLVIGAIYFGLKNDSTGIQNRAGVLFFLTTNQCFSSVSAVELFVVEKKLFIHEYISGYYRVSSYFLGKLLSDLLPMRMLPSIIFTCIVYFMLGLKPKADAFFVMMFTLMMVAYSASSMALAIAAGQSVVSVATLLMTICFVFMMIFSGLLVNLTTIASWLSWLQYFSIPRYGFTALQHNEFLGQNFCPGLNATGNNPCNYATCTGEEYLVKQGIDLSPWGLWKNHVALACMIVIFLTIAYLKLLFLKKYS
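Read-out basis: Efflux inhibition in percent versus controls | Test system: ABCG2 IgMXP3 and barcoded ABCB1 CCRF-Adr cell mix | Quantity: 3 million cells/mL in well | Schedule: 10 min at 25 °C | Control set: Nicardipine as high control, DMSO as low control | Reagent: JC-1 as fluorescent efflux pump substrate | Signal: Flow cytometry of retained JC-1 fluorescence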
MEKK3 PB1 HTS: modulators of MEKK3-MEK5 PB1 binding, primary screen, biochemical, wildtype MEKK3, multiplex bead flow cytometry, Alexa488-MEK5. Mitogen-activated protein kinase kinase kinase 3 (Homo sapiens), Q99759. bead-based flow cytometry, Alexa488-MEK5 binding to MEKK3; actives lie on both sides; 0 = blocked by unlabeled MEK5, 100 = vehicle. binding response (% of control), % at 10 µM. 1.4% of 290,000 active. AID 1529, 2009;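 active = binding response more than 3 SD above or below the average of its plate-row segment, actives on both sides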;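 also: Alexa488 bead fluorescence after subtracting the streptavidin-only scavenger bead signal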
ABCB1 single pt: ABCB1 efflux pump inhibitors, confirmation, cell-based, single point, ABCG2 counter-screen | inhibition, % at 6.6 µM | 7% of 270 active | CCRF-Adr cells, JC-1 efflux, flow cytometry | AID 1451, 2008 | shares compounds with ABCG2 block;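 active = inhibition of pump activity above 50%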;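 also: 0% = DMSO and 100% = nicardipine full pump inhibition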
ABCG2 confirm: ABCG2 efflux pump inhibitors, confirmation, single point, IgMXP3 cells, ABCB1 counter-screen paired | shares compounds with ABCG2 block | JC-1 efflux, flow cytometry | inhibition, % at 6.6 µM | 6% of 270 active;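 active = inhibition above 50%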;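 also: 0% = DMSO wells and 100% = nicardipine pump inhibitor wells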
IgMXP3 fluor: compound autofluorescence in ABCG2-expressing IgMXP3 cells, confirmation, artefact control for ABC transporter inhibitor project, cell-based, 488/530 nm, flow cytometry. 30% of 270 active. fluorescence at 6.6 µM. shares compounds with ABCG2 block. compound autofluorescence 488/530 nm; hits give high values;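 active = fluorescence in ABCG2-expressing cells above the plate's control-well mean plus 3 SD, cut at about 15 in these data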;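 also: median cell fluorescence with compound minus that of DMSO-treated control cells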
CCRF autofluor: compound autofluorescence in ABCB1-expressing CCRF-Adr cells, confirmation, artefact control for ABC transporter inhibitor project, cell-based, 488/530 nm, flow cytometry; AID 1483, 2009; compound autofluorescence 488/530 nm; hits give high values; fluorescence at 6.6 µM; 30% of 270 active; shares compounds with ABCG2 block;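 active = fluorescence beyond the plate control mean plus 3 SD, with a fluorescence-to-maximum score over 2, cut at about 25 in these data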
* marks the source's active call; other numbers are inactive results; · = not tested or not shown.

SMILES	MEKK2 WT-MEK5	Efflux pump inh	MEKK2 mut-MEK5	ABCB1 block	ABCG2 block	MEKK3 PB1 HTS	ABCB1 single pt	ABCG2 confirm	IgMXP3 fluor	CCRF autofluor
O=c1oc2ccc(C#CC3(O)CCCCC3)cc2cc1-n1cc(C2(O)CCCCC2)nn1	·	0	·	·	·	·	·	·	·	·
Cc1ccc(-c2cc(C(=O)NCCCN3CCCC3)c3ccccc3n2)cc1C	141*	0	11	·	·	103	·	·	·	·
O=C1S/C(=C\c2ccc(N3CCOCC3)o2)C(=O)N1Cc1ccc(F)cc1	97	0	1	8	107*	107	·	·	·	·
O=C(COC(=O)c1cc(Br)ccc1Cl)NC1CCCC1	111	0	2	0	9	109	·	·	·	·
Cc1c(Cl)c([N+](=O)[O-])nn1CCCC(=O)Nc1cc(Oc2ccccc2)cc([N+](=O)[O-])c1	118	0	20	2	85*	104	18	31	-0.99	-1.8
CCCCSc1nnc(-c2ccc(C)cc2)c2ccccc12	101	0	0	3	92*	102	25	40	-2.2	-4.4
CC(=O)N1CCOCCOCCN(C(C)=O)CCOCC1	94	0	-4	0	1	100	·	·	·	·
COc1ccc(-c2nc3ccccc3c(=O)n2CCCN2CCOCC2)cc1	106	0	5	0	4	107	·	·	·	·
O=Cc1ccc(OCc2nnsc2Cl)cc1	98	0	-3	-1	-1	102	·	·	·	·
COc1ccc(NC(=O)Nc2ccc(F)cc2F)cc1	102	0	4	0	15	104	·	·	·	·
COc1ccc(OC)c(C(=O)COC(=O)c2cc(C)oc2C)c1	109	0	2	1	80	104	0	35	-1.8	-2.2
CCOc1nc(-c2ccccc2)ccc1-c1noc(COC)n1	102	0	-1	1	76	100	-1	27	4	3.8
Cc1cc(/C=C2\SC(=Nc3ccccc3)NC2=O)c(C)n1-c1ccc(S(N)(=O)=O)cc1	104	0	4	0	-1	106	·	·	·	·
COc1ccc(NC(=O)CS(=O)CC(=O)Nc2cccnc2)cc1 (stereo not drawn)	100	0	8	·	·	102	·	·	·	·
O=C(Nc1ccc(C(=O)O)cc1)Nc1ccc(F)cc1F	103	0	-44	51*	190*	95	1	1	1.4	-1.9
COc1ccc(Cl)cc1N1C(=O)CC(N2CCN(S(=O)(=O)c3ccccc3F)CC2)C1=O (stereo not drawn)	·	0	·	·	·	·	·	·	·	·
Nc1c(-c2ccccc2)c(CSc2nc3ccccc3[nH]2)nn1-c1ccc(Cl)cc1	103	1	-1	43*	28	98	29	25	-0.69	-3
Cc1ccc(C)c(N2C(=N)S/C(=C\c3ccc(-c4ccccc4C(=O)O)o3)C2=O)c1	66	0	-44	0	5	123	·	·	·	·
Cc1ccccc1CN1CCc2c(OCC(=O)N3CCCc4ccccc43)cccc2C1=O	101	0	0	47*	52	101	29	36	22*	13
C=CCNC(=O)c1ccc(S(=O)(=O)CC)c(Cl)c1Cl	98	0	-1	1	0	103	·	·	·	·
COc1ccc(N2CCN(C(=O)c3ccc(NS(=O)(=O)c4ccccc4)cc3)CC2)cc1	102	0	-2	1	83*	101	4	4	63*	24
N#Cc1ccc(COC(=O)c2ccc(N3CCCC3)c([N+](=O)[O-])c2)cc1	93	0	5	0	90*	97	5	38	-2.3	-4.4
CCOC(=O)C1CCCN(C(=O)CCc2nc3sc4c(c3c(=O)[nH]2)CCCC4)C1 (stereo not drawn)	·	0	·	·	·	·	·	·	·	·
CN1CCN(c2ccc(NC(=S)NC(=O)c3cccc4c(Cl)cccc34)cc2)CC1	170*	0	28*	·	·	101	·	·	·	·
CCOC(=O)c1ccc(S(=O)(=O)NC2CC2)cc1	102	0	0	·	·	101	·	·	·	·
SMILES	MEKK2 WT-MEK5	Efflux pump inh	MEKK2 mut-MEK5	ABCB1 block	ABCG2 block	MEKK3 PB1 HTS	ABCB1 single pt	ABCG2 confirm	IgMXP3 fluor	CCRF autofluor
CCc1c(C)sc(NC(=O)Cn2nc(C(F)(F)F)c3c2CCCC3)c1C#N	90	0	-4	1	-1	100	·	·	·	·
O=Cc1c(Cl)[nH]c(=O)n1-c1ccccc1	96	·	-27	4	104*	107	2	4	-0.84	-0.94
O=C(c1ccccc1)c1ccc(N2CCOCC2)c(NC(=O)c2ccco2)c1	98	0	2	4	81*	100	0	47	0.46	33*
COCCCNCC(O)COc1cccc2[nH]c(C)cc12 (stereo not drawn)	90	0	-8	0	0	96	·	·	·	·
CCCCn1c(O)c(N=Nc2ccccn2)c2ccccc21	100	0	-1	2	79	98	0	51*	1.3	15
Cc1cccc(N(CC(=O)Nc2cccnc2)S(C)(=O)=O)c1	106	0	1	·	·	113	·	·	·	·
O=C(O)c1ccc(-n2c(=O)c3ccccc3c3ccccc3c2=O)cc1	99	0	-7	0	-1	99	·	·	·	·
CCOc1ccc(OCC)c(NC(=O)C2CCCN(c3nc(C)cc(C)n3)C2)c1 (stereo not drawn)	105	0	7	2	101*	105	8	28	2.7	9.7
COc1ccc(C(=O)N/N=C(\CCC(=O)O)c2ccc(C(C)(C)C)cc2)cc1OC	97	0	-2	0	5	101	·	·	·	·

High-throughput results: PubChem BioAssay, NMMLSC
